Activity calls are given as the source filed them. The calls are words filed in the database; no cut-off is given here. Bridge positions count the residues as written; N and C are the ends. Square brackets hold non-standard residues; d marks the D form. Peptide text beside a SMILES is read from it. * marks the point of attachment. X1 = CC[C@H](C)CCCCC(=O)*; Dab = NCC[C@H](N)C(=O)O
Columns and labels:
[1] = Therapeutic index, ratio of HC50 for human RBC to MIC for methicillin resistant Staphylococcus aureus ATCC BAA-1556
Procedure, shortened: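 Human RBCs washed in PBS pH 7.4 and mixed 1:1 with two-fold peptide dilutions (4% v/v suspension), 2 h at 37 °C. Hemoglobin in supernatant read at 567 nm against PBS (0%) and 1% Triton X-100 (100%). HC50 is the concentration giving 50% hemolysis. Index is HC50 divided by MIC against MRSA.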

Pseudomonas aeruginosa = assay: Antibacterial activity against Pseudomonas aeruginosa ATCC […] after 24 hrs by microbroth dilution method; format: functional
Staphylococcus aureus [2] = assay: Antibacterial activity against methicillin resistant Staphylococcus aureus ATCC BAA-1556 after 24 hrs by microbroth dilution method; format: functional
Klebsiella pneumoniae = assay: Antibacterial activity against imipenem resistant Klebsiella pneumoniae ATCC BAA-1705 after 24 hrs by microbroth dilution method; format: functional
Escherichia coli [3] = assay: Antibacterial activity against Escherichia coli ATCC 25922 after 24 hrs by microbroth dilution method; format: functional
Staphylococcus aureus [4] = assay: Induction of resistance development in Staphylococcus aureus ATCC 29213 assessed as increase in MIC by microtiter plate reader assay; format: functional, organism-based
Procedure, shortened: (§1)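 Serial passage resistance assay with 2-fold microdilution MICs in 96-well plates. Each passage takes the well with the highest concentration still permitting growth, adjusts it to 0.5 McFarland, and dilutes it to a final 5 × 10^5 CFU/mL for the next passage. Eighteen passages; MIC recorded at each. Triplicate.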

Staphylococcus aureus [5] = assay: Induction of resistance development in methicillin resistant Staphylococcus aureus ATCC BAA-1556 assessed as increase in MIC by microtiter plate reader assay; format: functional, organism-based; procedure, shortened: as §1
Escherichia coli [6] = assay: Induction of resistance development in Escherichia coli ATCC 25922 assessed as increase in MIC by microtiter plate reader assay; format: functional, organism-based
Escherichia coli [7] = assay: Induction of resistance development in Escherichia coli ATCC BAA-2452 assessed as increase in MIC by microtiter plate reader assay; format: functional, organism-based; procedure, shortened: as §1

SMILES	TI [1]	further results
N=C(N)NCCC[C@@H]1NC(=O)[C@H](CCCNC(=N)N)NC(=O)[C@H](Cc2c[nH]c3ccccc23)NC(=O)[C@H](Cc2c[nH]c3ccccc23)NC(=O)[C@H](Cc2c[nH]c3ccccc23)NC(=O)[C@H](Cc2c[nH]c3ccccc23)NC(=O)[C@H](Cc2c[nH]c3ccccc23)NC(=O)[C@H](Cc2c[nH]c3ccccc23)NC(=O)[C@H](CCCNC(=N)N)NC1=O	1.02	–
N=C(N)NCCC[C@@H]1NC(=O)[C@H](CCCNC(=N)N)NC(=O)[C@H](CCCNC(=N)N)NC(=O)[C@H](CCCNC(=N)N)NC(=O)[C@H](Cc2c[nH]c3ccccc23)NC(=O)[C@H](Cc2c[nH]c3ccccc23)NC(=O)[C@H](Cc2c[nH]c3ccccc23)NC(=O)[C@H](Cc2c[nH]c3ccccc23)NC(=O)[C@H](Cc2c[nH]c3ccccc23)NC(=O)[C@H](CCCNC(=N)N)NC(=O)[C@H](CCCNC(=N)N)NC(=O)[C@H](CCCNC(=N)N)NC1=O (cyclo(RRRRRRRWWWWW))	21.9	–
N=C(N)NCCC[C@@H]1NC(=O)[C@H](CCCNC(=N)N)NC(=O)[C@H](CCCNC(=N)N)NC(=O)[C@H](CCCNC(=N)N)NC(=O)[C@H](Cc2c[nH]c3ccccc23)NC(=O)[C@H](Cc2c[nH]c3ccccc23)NC(=O)[C@H](Cc2c[nH]c3ccccc23)NC(=O)[C@H](Cc2c[nH]c3ccccc23)NC(=O)[C@H](Cc2c[nH]c3ccccc23)NC(=O)[C@H](Cc2c[nH]c3ccccc23)NC(=O)[C@H](CCCNC(=N)N)NC(=O)[C@H](CCCNC(=N)N)NC1=O (cyclo(RRRRRRWWWWWW))	10.6	–
N=C(N)NCCC[C@@H]1NC(=O)[C@H](CCCNC(=N)N)NC(=O)[C@H](Cc2c[nH]c3ccccc23)NC(=O)[C@H](Cc2c[nH]c3ccccc23)NC(=O)[C@H](Cc2c[nH]c3ccccc23)NC(=O)[C@H](Cc2c[nH]c3ccccc23)NC1=O (cyclo(RRWWWW))	1.33	–
N=C(N)NCCC[C@@H]1NC(=O)[C@H](CCCNC(=N)N)NC(=O)[C@H](CCCNC(=N)N)NC(=O)[C@H](CCCNC(=N)N)NC(=O)[C@H](Cc2c[nH]c3ccccc23)NC(=O)[C@H](Cc2c[nH]c3ccccc23)NC(=O)[C@H](Cc2c[nH]c3ccccc23)NC(=O)[C@H](Cc2c[nH]c3ccccc23)NC(=O)[C@H](Cc2c[nH]c3ccccc23)NC(=O)[C@H](Cc2c[nH]c3ccccc23)NC(=O)[C@H](Cc2c[nH]c3ccccc23)NC(=O)[C@H](CCCNC(=N)N)NC(=O)[C@H](CCCNC(=N)N)NC(=O)[C@H](CCCNC(=N)N)NC1=O (cyclo(RRRRRRRWWWWWWW))	8.75	–
N=C(N)NCCC[C@@H]1NC(=O)[C@H](CCCNC(=N)N)NC(=O)[C@H](CCCNC(=N)N)NC(=O)[C@H](Cc2c[nH]c3ccccc23)NC(=O)[C@H](Cc2c[nH]c3ccccc23)NC(=O)[C@H](Cc2c[nH]c3ccccc23)NC(=O)[C@H](Cc2c[nH]c3ccccc23)NC(=O)[C@H](Cc2c[nH]c3ccccc23)NC(=O)[C@H](Cc2c[nH]c3ccccc23)NC(=O)[C@H](Cc2c[nH]c3ccccc23)NC(=O)[C@H](CCCNC(=N)N)NC1=O (cyclo(RRRRWWWWWWW))	0.23	MIC (Pseudomonas aeruginosa): > 256 mg/L
N=C(N)NCCC[C@@H]1NC(=O)[C@H](CCCNC(=N)N)NC(=O)[C@H](Cc2c[nH]c3ccccc23)NC(=O)[C@H](Cc2c[nH]c3ccccc23)NC(=O)[C@H](Cc2c[nH]c3ccccc23)NC(=O)[C@H](Cc2c[nH]c3ccccc23)NC(=O)[C@H](CCCNC(=N)N)NC1=O (cyclo(RRRWWWW))	13.1	–
N=C(N)NCCC[C@@H]1NC(=O)[C@H](CCCNC(=N)N)NC(=O)[C@H](CCCNC(=N)N)NC(=O)[C@H](CCCNC(=N)N)NC(=O)[C@H](Cc2c[nH]c3ccccc23)NC(=O)[C@H](Cc2c[nH]c3ccccc23)NC(=O)[C@H](Cc2c[nH]c3ccccc23)NC(=O)[C@H](Cc2c[nH]c3ccccc23)NC(=O)[C@H](Cc2c[nH]c3ccccc23)NC(=O)[C@H](Cc2c[nH]c3ccccc23)NC(=O)[C@H](CCCNC(=N)N)NC(=O)[C@H](CCCNC(=N)N)NC(=O)[C@H](CCCNC(=N)N)NC1=O (cyclo(RRRRRRRWWWWWW))	5.31	–
N=C(N)NCCC[C@@H]1NC(=O)[C@H](CCCNC(=N)N)NC(=O)[C@H](Cc2c[nH]c3ccccc23)NC(=O)[C@H](Cc2c[nH]c3ccccc23)NC(=O)[C@H](Cc2c[nH]c3ccccc23)NC(=O)[C@H](CCCNC(=N)N)NC1=O (cyclo(WWWRRR))	9.69	–
N=C(N)NCCC[C@@H]1NC(=O)[C@H](CCCNC(=N)N)NC(=O)[C@H](CCCNC(=N)N)NC(=O)[C@H](Cc2c[nH]c3ccccc23)NC(=O)[C@H](Cc2c[nH]c3ccccc23)NC(=O)[C@H](Cc2c[nH]c3ccccc23)NC(=O)[C@H](Cc2c[nH]c3ccccc23)NC(=O)[C@H](Cc2c[nH]c3ccccc23)NC(=O)[C@H](Cc2c[nH]c3ccccc23)NC(=O)[C@H](CCCNC(=N)N)NC(=O)[C@H](CCCNC(=N)N)NC1=O (cyclo(RRRRRWWWWWW))	> 0.54	MIC (Staphylococcus aureus [2]): > 256 mg/L; MIC (Klebsiella pneumoniae): > 256 mg/L; MIC (Pseudomonas aeruginosa): > 256 mg/L; MIC (Escherichia coli [3]): > 256 mg/L
N=C(N)NCCC[C@@H]1NC(=O)[C@H](CCCNC(=N)N)NC(=O)[C@H](CCCNC(=N)N)NC(=O)[C@H](Cc2c[nH]c3ccccc23)NC(=O)[C@H](Cc2c[nH]c3ccccc23)NC(=O)[C@H](Cc2c[nH]c3ccccc23)NC(=O)[C@H](Cc2c[nH]c3ccccc23)NC(=O)[C@H](Cc2c[nH]c3ccccc23)NC(=O)[C@H](Cc2c[nH]c3ccccc23)NC(=O)[C@H](Cc2c[nH]c3ccccc23)NC(=O)[C@H](CCCNC(=N)N)NC(=O)[C@H](CCCNC(=N)N)NC1=O (cyclo(RRRRRWWWWWWW))	> 0.45	MIC (Staphylococcus aureus [2]): > 256 mg/L; MIC (Klebsiella pneumoniae): > 256 mg/L; MIC (Pseudomonas aeruginosa): > 256 mg/L; MIC (Escherichia coli [3]): > 256 mg/L
N=C(N)NCCC[C@@H]1NC(=O)[C@H](CCCNC(=N)N)NC(=O)[C@H](CCCNC(=N)N)NC(=O)[C@H](Cc2c[nH]c3ccccc23)NC(=O)[C@H](Cc2c[nH]c3ccccc23)NC(=O)[C@H](Cc2c[nH]c3ccccc23)NC(=O)[C@H](Cc2c[nH]c3ccccc23)NC(=O)[C@H](Cc2c[nH]c3ccccc23)NC(=O)[C@H](Cc2c[nH]c3ccccc23)NC(=O)[C@H](CCCNC(=N)N)NC1=O	0.59	–
N=C(N)NCCC[C@@H]1NC(=O)[C@H](CCCNC(=N)N)NC(=O)[C@H](CCCNC(=N)N)NC(=O)[C@H](CCCNC(=N)N)NC(=O)[C@H](Cc2c[nH]c3ccccc23)NC(=O)[C@H](Cc2c[nH]c3ccccc23)NC(=O)[C@H](Cc2c[nH]c3ccccc23)NC(=O)[C@H](Cc2c[nH]c3ccccc23)NC(=O)[C@H](CCCNC(=N)N)NC(=O)[C@H](CCCNC(=N)N)NC(=O)[C@H](CCCNC(=N)N)NC1=O (cyclo(RRRRRRRWWWW))	11.9	–
N=C(N)NCCC[C@@H]1NC(=O)[C@H](CCCNC(=N)N)NC(=O)[C@H](Cc2c[nH]c3ccccc23)NC(=O)[C@H](Cc2c[nH]c3ccccc23)NC(=O)[C@H](Cc2c[nH]c3ccccc23)NC(=O)[C@H](Cc2c[nH]c3ccccc23)NC(=O)[C@H](Cc2c[nH]c3ccccc23)NC(=O)[C@H](CCCNC(=N)N)NC1=O (cyclo(RRRWWWWW))	0.63	–
CC[C@H](C)CCCCC(=O)N[C@@H](CCN)C(=O)N[C@H](C(=O)N[C@@H](CCN)C(=O)N[C@H]1CCNC(=O)[C@H]([C@@H](C)O)NC(=O)[C@H](CCN)NC(=O)[C@H](CCN)NC(=O)[C@H](CC(C)C)NC(=O)[C@@H](Cc2ccccc2)NC(=O)[C@H](CCN)NC1=O)[C@@H](C)O (X1-[Dab]T[Dab][Dab][Dab][dF]L[Dab][Dab]T; lactam 4-C)	–	Activity (Staphylococcus aureus [4]): Active; Activity (Staphylococcus aureus [5]): Active; Activity (Escherichia coli [6]): Active; Activity (Escherichia coli [7]): Active
N=C(N)NCCC[C@@H]1NC(=O)[C@H](CCCNC(=N)N)NC(=O)[C@H](CCCNC(=N)N)NC(=O)[C@H](Cc2c[nH]c3ccccc23)NC(=O)[C@H](Cc2c[nH]c3ccccc23)NC(=O)[C@H](Cc2c[nH]c3ccccc23)NC(=O)[C@H](Cc2c[nH]c3ccccc23)NC(=O)[C@H](Cc2c[nH]c3ccccc23)NC(=O)[C@H](CCCNC(=N)N)NC(=O)[C@H](CCCNC(=N)N)NC1=O	57.5	–
N=C(N)NCCC[C@@H]1NC(=O)[C@H](CCCNC(=N)N)NC(=O)[C@H](Cc2c[nH]c3ccccc23)NC(=O)[C@H](Cc2c[nH]c3ccccc23)NC(=O)[C@H](Cc2c[nH]c3ccccc23)NC1=O (cyclo(RRWWW))	3.75	–
O=C(O)c1cn(C2CC2)c2cc(N3CCNCC3)c(F)cc2c1=O	–	Activity (Staphylococcus aureus [4]): Active; Activity (Staphylococcus aureus [5]): Active; Activity (Escherichia coli [7]): Active
N=C(N)NCCC[C@@H]1NC(=O)[C@H](CCCNC(=N)N)NC(=O)[C@H](CCCNC(=N)N)NC(=O)[C@H](Cc2c[nH]c3ccccc23)NC(=O)[C@H](Cc2c[nH]c3ccccc23)NC(=O)[C@H](Cc2c[nH]c3ccccc23)NC(=O)[C@H](Cc2c[nH]c3ccccc23)NC(=O)[C@H](CCCNC(=N)N)NC1=O (cyclo(RRRRWWWW))	43.8	–

— ChEMBL document CHEMBL5236607, “Membrane-Active Cyclic Amphiphilic Peptides: Broad-Spectrum Antibacterial Activity Alone and in Combination with Antibiotics” (J Med Chem, 2022)
